Measurements from different studies.
Compare with care: the assays were run in different laboratories.

| SMILES | target or system | assay | test system | setting | quantity | result |
| --- | --- | --- | --- | --- | --- | --- |
| CO[C@H]1C[C@@H]2CC[C@@H](C)[C@@](O)(O2)C(=O)C(=O)N2CCCC[C@H]2C(=O)O[C@H]([C@H](C)C[C@@H]2CC[C@@H](O)[C@H](OC)C2)CC(=O)[C@H](C)/C=C(\C)[C@@H](O)[C@@H](OC)C(=O)[C@H](C)C[C@H](C)/C=C/C=C/C=C/1C | MB002 | cell growth or viability |  | 7 days | IC50 | 6.5 nM |
| Nc1nonc1-c1nc2cnccc2n1C1CCCCC1 | Trypanosoma brucei | parasite growth |  |  | EC50 | 1260 nM |
| N#Cc1ccc(/C=C/c2nc3ccccc3c(=O)n2-c2cccc(C(=O)NCCO)c2)cc1 | Enterococcus faecium | microbial growth, broth dilution | NCTC7171 |  | MIC | > 128 µg/mL |
| CC(C)C[C@H](NC(=O)[C@H](Cc1ccccc1)NC(=O)c1cnccn1)B(O)O | MB002 | cell growth or viability |  | 7 days | IC50 | 3.13 nM |
| C[C@@H]1[C@H](O)[C@@H](C)/C=C/C=C/C=C/C=C/C=C/C=C/C=C/[C@H](O[C@@H]2O[C@H](C)[C@@H](O)[C@H](N)[C@@H]2O)C[C@@H]2O[C@](O)(C[C@@H](O)C[C@@H](O)[C@H](O)CC[C@@H](O)C[C@@H](O)CC(=O)O[C@H]1C)C[C@H](O)[C@H]2C(=O)O | Candida albicans | microbial growth | ATCC90028 |  | IC50 | 0.25 µg/mL |
| COc1ccccc1-c1cc(/C=C2\C(=O)Nc3ncc(Br)cc32)cc(Br)c1O | Trypanosoma brucei | parasite growth |  |  | EC50 | 2510 nM |
| CCNc1nc(Nc2cc(F)c(C(=O)N3CCOCC3)cc2OC)ncc1C(F)(F)F | MB002 | cell growth or viability |  | 7 days | IC50 | > 10000 nM |
| CC(=O)Nc1cccc(-n2c(=O)n(C3CC3)c(=O)c3c(Nc4ccc(I)cc4F)n(C)c(=O)c(C)c32)c1 | Calu-6 | cell growth or viability, resazurin |  | 390 pM, 72 h | viability | 89.4% |
| O=C(NCCO)c1cccc(-n2c(/C=C/c3ccc(F)cc3)nc3ccccc3c2=O)c1 | Enterococcus faecium | microbial growth, broth dilution | NCTC7171 |  | MIC | > 128 µg/mL |
| O=C(O)c1cn(C2CC2)c2cc(N3CCNCC3)c(F)cc2c1=O | Mycobacterium intracellulare | microbial growth, resazurin | ATCC23068 |  | IC50 | 0.4 µg/mL |
| CCCN(CCS(C)(=O)=O)Cc1ccc(-c2ccc3ncnc(Nc4ccc(OCc5cccc(F)c5)c(Cl)c4)c3c2)o1 | Trypanosoma brucei | parasite growth |  |  | EC50 | 2000 nM |
| Oc1nc(-c2ccc(C(F)(F)F)cc2)nc2c1CSCC2 | MB002 | cell growth or viability |  | 7 days | IC50 | > 10000 nM |
| COc1cc(Nc2ncc3c(C)nc(-c4cccc(C(F)(F)F)c4)n3n2)cc(OC)c1OC | Trypanosoma brucei | parasite growth |  |  | EC50 | 158 nM |
| CC(=O)OCCCn1c(/C=C/c2ccc(C#N)cc2)nc2ccccc2c1=O | Enterococcus faecium | microbial growth, broth dilution | NCTC7171 |  | MIC | > 128 µg/mL |
| CCN(CCCOc1ccc2c(Nc3cc(CC(=O)Nc4cccc(F)c4)n[nH]3)ncnc2c1)CCOP(=O)(O)O | MB002 | cell growth or viability |  | 7 days | IC50 | 131 nM |
| COc1cccc(-n2ncc3c(N/N=C/c4ccc(C(=O)NCCN(C)C)cc4)ncnc32)c1 | Trypanosoma brucei | parasite growth |  |  | EC50 | 251 nM |
